Measurements: ChEMBL document CHEMBL5678802, “Small-molecule p21-activated kinase inhibitor PF-3758309 is a potent inhibitor of oncogenic signaling and tumor growth” (Proc Natl Acad Sci U S A, 2010)
Active and inactive are the calls of the source. The calls are words filed in the database; no cut-off is given here.

Columns and labels:
[1] = target: Ribosomal protein S6 kinase alpha-3 (Homo sapiens, UniProt P51812); assay: Inhibition of human RSK2 in presence of ATP relative to control; conditions: concentration not given here
NCI-H1666 = assay: Antiproliferative activity against human NCI-H1666 cells assessed as inhibition of cell proliferation incubated for 3 days by CellTiter-Glo Luminescent Cell Viability Assay; type: functional, cell-based; conditions: NCI-H1666, 72 h
How it was run: (§1)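 Cells of each line were plated in 384-well plates on day 1 and exposed to compound from day 2 for 3 days. On day 5 all medium was aspirated. Viable cell number was read by CellTiter-Glo luminescence, which quantifies cellular ATP.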

HPAC = assay: Antiproliferative activity against human HPAC cells assessed as inhibition of cell proliferation incubated for 3 days by CellTiter-Glo Luminescent Cell Viability Assay; type: functional, cell-based; conditions: 72 h
How it was run: (§2)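 Cancer cell lines seeded in 384-well plates on day 1; compound added on day 2 and left for 3 days. On day 5 all medium was aspirated, and viable cells were quantified by CellTiter-Glo luminescence, which measures cellular ATP. Dose-dependent effects on proliferation were determined.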

NCI-H1734 = assay: Antiproliferative activity against human NCI-H1734 cells assessed as inhibition of cell proliferation incubated for 3 days by CellTiter-Glo Luminescent Cell Viability Assay; type: functional, cell-based; conditions: NCI-H1734, 72 h; how it was run: as §1
Hs 766 = assay: Antiproliferative activity against human Hs766T cells assessed as inhibition of cell proliferation incubated for 3 days by CellTiter-Glo Luminescent Cell Viability Assay; type: functional, cell-based; conditions: Hs 766, 72 h; how it was run: as §2
PANC-08-13 = assay: Antiproliferative activity against human PANC-08-13 cells assessed as inhibition of cell proliferation incubated for 3 days by CellTiter-Glo Luminescent Cell Viability Assay; type: functional, cell-based; conditions: PANC-08-13, 72 h; how it was run: as §1
[2] = target: T1, AMP-activated protein kinase (AMPK) alpha-1/beta-1/gamma-1 (Homo sapiens, UniProt P54619+Q13131+Q9Y478); assay: Inhibition of human AMPK alpha1/beta1/gamma1 in presence of ATP; type: protein-complex assay
[3] = Cytotoxicity against primary hepatocyte (unknown origin) assessed as inhibition of cell proliferation incubated for 3 days by CellTiter-Glo Luminescent Cell Viability Assay; type: toxicity, cell-based; conditions: primary hepatocytes
HCT-116 [4] = assay: Antitumor activity against human HCT-116 cells xenografted in nude mouse assessed as inhibition of [3H]FLT uptake at 25 mg/kg, po administered once a day for 2 day and measured after 2 hrs post [3H]FLT administration by scintillation counter analysis relative to control; type: functional; conditions: HCT-116, 48 h
How it was run: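 HCT116 xenograft mice (tumors 300–350 mm3, n = 5 per group) received oral vehicle or compound, with harvests on days 2, 3 and 6. Isoflurane-anesthetized mice were given [3H]FLT (15 nCi/g, i.p.) 2 h before killing. Tumor and liver were weighed, solubilized and scintillation-counted. SUV = C/(ID/W), and uptake is reported as the tumor-to-liver SUV ratio.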

[5] = target: T1, AMP-activated protein kinase (AMPK) alpha-1/beta-1/gamma-1; assay: Inhibition of human AMPK alpha1/beta1/gamma1 assessed as inhibition constant in presence of ATP; type: protein-complex assay
HCT-116 [6] = assay: Antitumor activity against human HCT-116 cells xenografted in nude mouse assessed as reduction in Ki67 administered orally twice daily for 6 days by immunohistochemical analysis; type: functional; conditions: dose 15-25 mg/kg, route po, time 6.0 day
HCT-116 [7] = assay: Antitumor activity against human HCT-116 cells xenografted in nude mouse assessed as reduction in Elk phosphorylation at S383 residue at 15 to 150 mg/kg/day administered via pump for 18 hrs by Reverse-Phase protein array analysis; type: functional, organism-based; conditions: dose 15-150 mg/kg/day
[8] = target: T1, AMP-activated protein kinase (AMPK) alpha-1/beta-1/gamma-1; assay: Inhibition of human AMPK alpha1/beta1/gamma1 in presence of ATP by cellular assay; type: protein-complex assay
M24met = assay: Antitumor activity against human M24met cells xenografted in nude mouse assessed as tumor growth inhibition at 15 mg/kg, po administered once daily for 9 to 18 days relative to control; type: functional; conditions: time 9-18 day, read-out: TGI
[9] = target: Tyrosine-protein kinase Yes (Homo sapiens, UniProt P07947); assay: Inhibition of human YES1 assessed as inhibition constant in presence of ATP
[10] = target: T2, cGMP-dependent protein kinase 1 (Homo sapiens, UniProt Q13976); assay: Inhibition of human PRKG1 in presence of ATP
T2 sequence (Q13976 whole entry): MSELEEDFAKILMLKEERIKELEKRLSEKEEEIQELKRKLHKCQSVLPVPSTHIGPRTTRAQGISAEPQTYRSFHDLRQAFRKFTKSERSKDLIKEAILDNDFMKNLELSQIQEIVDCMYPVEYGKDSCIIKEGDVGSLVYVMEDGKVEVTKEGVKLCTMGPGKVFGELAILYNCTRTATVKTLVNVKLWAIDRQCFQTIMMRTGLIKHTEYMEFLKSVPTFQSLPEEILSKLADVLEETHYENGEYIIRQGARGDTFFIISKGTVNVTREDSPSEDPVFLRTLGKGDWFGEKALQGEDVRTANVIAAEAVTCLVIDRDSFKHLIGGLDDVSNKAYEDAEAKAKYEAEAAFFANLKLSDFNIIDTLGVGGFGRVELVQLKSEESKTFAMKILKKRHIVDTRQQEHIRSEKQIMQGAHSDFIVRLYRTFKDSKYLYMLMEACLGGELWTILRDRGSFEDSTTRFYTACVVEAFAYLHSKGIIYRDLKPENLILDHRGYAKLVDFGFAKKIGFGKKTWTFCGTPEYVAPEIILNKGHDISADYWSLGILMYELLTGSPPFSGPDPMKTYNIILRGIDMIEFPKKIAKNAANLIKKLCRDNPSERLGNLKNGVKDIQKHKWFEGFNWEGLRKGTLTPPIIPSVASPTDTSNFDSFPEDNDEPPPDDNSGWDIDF

HT-29 = assay: Antiproliferative activity against human HT-29 cells assessed as inhibition of cell proliferation incubated for 3 days by CellTiter-Glo Luminescent Cell Viability Assay; type: functional, cell-based; conditions: HT-29, 72 h; how it was run: as §2
NCI-H1650 = assay: Inhibition of anchorage independent cell growth in human NCI-H1650 cells incubated for 6 days by Alamar blue reagent based fluorescence plate reader analysis; type: functional; conditions: NCI-H1650, 144 h
[11] = target: Protein kinase C gamma type (Homo sapiens, UniProt P05129); assay: Inhibition of human PKCgamma assessed as inhibition constant in presence of ATP

T1 sequence (P54619 whole entry): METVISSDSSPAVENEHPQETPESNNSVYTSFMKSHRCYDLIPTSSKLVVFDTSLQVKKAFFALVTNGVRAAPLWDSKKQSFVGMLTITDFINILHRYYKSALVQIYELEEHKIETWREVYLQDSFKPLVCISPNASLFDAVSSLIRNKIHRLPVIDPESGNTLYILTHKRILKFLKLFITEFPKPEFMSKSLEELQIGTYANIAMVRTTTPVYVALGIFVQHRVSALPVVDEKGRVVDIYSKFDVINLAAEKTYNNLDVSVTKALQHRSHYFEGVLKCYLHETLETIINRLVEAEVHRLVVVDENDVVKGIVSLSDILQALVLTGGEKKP
T1 sequence (Q9Y478 whole entry): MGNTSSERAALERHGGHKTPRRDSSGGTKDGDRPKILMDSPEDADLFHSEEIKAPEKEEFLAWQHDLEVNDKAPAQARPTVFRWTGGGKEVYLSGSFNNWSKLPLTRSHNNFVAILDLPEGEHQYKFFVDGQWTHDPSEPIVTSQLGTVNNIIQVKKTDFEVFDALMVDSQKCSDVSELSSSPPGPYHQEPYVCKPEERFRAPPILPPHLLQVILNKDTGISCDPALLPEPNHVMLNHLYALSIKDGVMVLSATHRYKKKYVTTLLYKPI
T1 sequence (Q13131 whole entry): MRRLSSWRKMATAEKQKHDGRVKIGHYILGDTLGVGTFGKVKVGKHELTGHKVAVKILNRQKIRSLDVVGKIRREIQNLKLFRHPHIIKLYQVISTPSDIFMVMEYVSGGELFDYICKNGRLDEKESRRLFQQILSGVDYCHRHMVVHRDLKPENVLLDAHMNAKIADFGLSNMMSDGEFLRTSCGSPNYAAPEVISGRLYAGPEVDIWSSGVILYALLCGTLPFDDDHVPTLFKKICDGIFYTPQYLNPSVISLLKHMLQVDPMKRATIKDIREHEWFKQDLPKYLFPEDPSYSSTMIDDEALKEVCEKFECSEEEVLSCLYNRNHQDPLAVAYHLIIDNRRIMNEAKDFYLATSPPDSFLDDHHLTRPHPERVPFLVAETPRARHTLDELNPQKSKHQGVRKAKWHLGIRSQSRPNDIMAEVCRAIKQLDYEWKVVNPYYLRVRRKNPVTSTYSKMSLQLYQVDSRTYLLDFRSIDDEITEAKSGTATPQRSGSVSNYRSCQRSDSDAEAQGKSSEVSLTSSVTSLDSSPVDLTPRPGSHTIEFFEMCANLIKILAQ
Tyrosine-protein kinase Yes, sequence (P07947 whole entry): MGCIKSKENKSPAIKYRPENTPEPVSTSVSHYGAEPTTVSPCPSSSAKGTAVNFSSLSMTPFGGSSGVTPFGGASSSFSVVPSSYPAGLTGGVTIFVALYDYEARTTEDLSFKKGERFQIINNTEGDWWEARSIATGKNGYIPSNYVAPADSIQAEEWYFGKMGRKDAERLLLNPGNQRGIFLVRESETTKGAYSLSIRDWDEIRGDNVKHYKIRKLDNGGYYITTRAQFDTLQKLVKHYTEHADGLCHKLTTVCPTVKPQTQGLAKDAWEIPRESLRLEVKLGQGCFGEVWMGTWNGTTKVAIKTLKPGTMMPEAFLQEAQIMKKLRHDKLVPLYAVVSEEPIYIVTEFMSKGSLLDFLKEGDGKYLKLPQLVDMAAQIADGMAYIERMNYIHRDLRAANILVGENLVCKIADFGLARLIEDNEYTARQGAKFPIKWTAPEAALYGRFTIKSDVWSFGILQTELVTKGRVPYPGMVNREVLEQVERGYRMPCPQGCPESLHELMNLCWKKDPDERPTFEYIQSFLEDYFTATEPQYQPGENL
Ribosomal protein S6 kinase alpha-3, sequence (P51812 whole entry): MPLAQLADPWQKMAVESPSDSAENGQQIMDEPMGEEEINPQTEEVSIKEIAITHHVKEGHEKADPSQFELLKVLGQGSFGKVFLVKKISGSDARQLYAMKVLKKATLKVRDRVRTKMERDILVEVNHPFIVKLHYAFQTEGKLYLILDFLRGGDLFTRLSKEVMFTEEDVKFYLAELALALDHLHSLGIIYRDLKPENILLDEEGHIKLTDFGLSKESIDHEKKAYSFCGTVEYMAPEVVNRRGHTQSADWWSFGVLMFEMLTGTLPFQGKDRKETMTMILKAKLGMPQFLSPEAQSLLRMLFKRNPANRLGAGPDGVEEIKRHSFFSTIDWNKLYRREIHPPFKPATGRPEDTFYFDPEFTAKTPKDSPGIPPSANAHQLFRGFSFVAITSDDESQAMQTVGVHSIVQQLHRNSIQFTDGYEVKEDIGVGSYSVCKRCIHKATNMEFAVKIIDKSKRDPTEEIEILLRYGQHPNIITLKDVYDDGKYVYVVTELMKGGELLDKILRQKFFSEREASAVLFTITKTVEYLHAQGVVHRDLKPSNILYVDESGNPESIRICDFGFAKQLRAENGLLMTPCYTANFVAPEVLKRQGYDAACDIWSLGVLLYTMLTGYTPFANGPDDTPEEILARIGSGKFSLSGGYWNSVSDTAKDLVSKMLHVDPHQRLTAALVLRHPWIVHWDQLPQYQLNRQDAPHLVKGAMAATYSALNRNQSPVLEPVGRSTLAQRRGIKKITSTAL

`Cc1nc(Nc2n[nH]c3c2CN(C(=O)N[C@H](CN(C)C)c2ccccc2)C3(C)C)c2sccc2n1` [PF-03758309] gave an inhibition [1] of 101%, an IC50 (NCI-H1666) of 3.8 nM and an IC50 (HPAC) of 265 nM. For the same compound, the IC50 (NCI-H1734) was 4.1 nM, the IC50 (Hs 766) was 416 nM and the IC50 (PANC-08-13) was 12 nM. It also gave an IC50 [2] of 1 nM, an IC50 at 3 days [3] greater than 1000 nM and an inhibition in vivo at 25 mg/kg (HCT-116 [4]) of 35.3%. The Ki [5] was 5 nM, the Activity (HCT-116 [6]) was “Dose-Dependent Effect” and the Activity (HCT-116 [7]) was “Active”. The IC50 [8] was 40 nM, the inhibition in vivo at 15 mg/kg (M24met) was 72% and the Ki [9] was 43 nM. The IC50 [10] was 34 nM, the IC50 (HT-29) was 4.3 nM and the IC50 (NCI-H1650) was 5.57 nM. It also gave a Ki [11] of 43 nM.
